Key:
Format in all cases: functional
CAKI-1 = experiment: Growth inhibition of human Caki1 cells at 10 uM after 48 hrs by SRB assay relative to control; conditions: CAKI-1, 48 h, read-out: GI
Procedure, shortened: (§1)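 Screened at the National Cancer Institute by the standard NCI protocol using the sulforhodamine B assay, which measures cellular protein. Single dose of 10 µM. Result is percent growth inhibition; values above 100% mean cell number fell below the initial population. Values are the average of duplicates.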

SK-MEL-28 = experiment: Growth inhibition of human SK-MEL-28 cells at 10 uM after 48 hrs by SRB assay relative to control; conditions: SK-MEL-28, 48 h, read-out: GI; procedure, shortened: as §1
HOP-92 = experiment: Growth inhibition of human HOP92 cells at 10 uM after 48 hrs by SRB assay relative to control; conditions: HOP-92, 48 h, read-out: GI; procedure, shortened: as §1
SF-268 = experiment: Growth inhibition of human SF268 cells at 10 uM after 48 hrs by SRB assay relative to control; conditions: SF-268, 48 h, read-out: GI; procedure, shortened: as §1
SNB-75 = experiment: Growth inhibition of human SNB75 cells at 10 uM after 48 hrs by SRB assay relative to control; conditions: SNB-75, 48 h, read-out: GI
Procedure, shortened: (§2)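 NCI screen against its human cancer cell line panel by the standard NCI protocol, SRB protein stain. Single dose of 10 μM. Percent growth inhibition versus control; values above 100% mean the cell population fell below the starting number. Each value is the mean of duplicates.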

MOLT-4 = experiment: Growth inhibition of human MOLT4 cells at 10 uM after 48 hrs by SRB assay relative to control; conditions: MOLT-4, 48 h, read-out: GI; procedure, shortened: as §1
K562 = experiment: Growth inhibition of human K562 cells at 10 uM after 48 hrs by SRB assay relative to control; conditions: K562, 48 h, read-out: GI; procedure, shortened: as §1
RXF 393 = experiment: Growth inhibition of human RXF393 cells at 10 uM after 48 hrs by SRB assay relative to control; conditions: RXF 393, 48 h, read-out: GI; procedure, shortened: as §1
NCI/ADR-RES = experiment: Growth inhibition of human NCI/ADR-RES cells at 10 uM after 48 hrs by SRB assay relative to control; conditions: read-out: GI; procedure, shortened: as §1
Malme-3M = experiment: Growth inhibition of human MALME-3M cells at 10 uM after 48 hrs by SRB assay relative to control; conditions: read-out: GI; procedure, shortened: as §1
SK-MEL-2 = experiment: Growth inhibition of human SK-MEL-2 cells at 10 uM after 48 hrs by SRB assay relative to control; conditions: SK-MEL-2, 48 h, read-out: GI; procedure, shortened: as §1
RPMI-8226 = experiment: Growth inhibition of human RPMI8226 cells at 10 uM after 48 hrs by SRB assay relative to control; conditions: RPMI-8226, 48 h, read-out: GI; procedure, shortened: as §1
MDA-MB-468 = experiment: Growth inhibition of human MDA-MB-468 cells at 10 uM after 48 hrs by SRB assay relative to control; conditions: MDA-MB-468, 48 h, read-out: GI; procedure, shortened: as §1
Hs-578T = experiment: Growth inhibition of human Hs 578T cells at 10 uM after 48 hrs by SRB assay relative to control; conditions: read-out: GI; procedure, shortened: as §1
DU-145 = experiment: Growth inhibition of human DU145 cells at 10 uM after 48 hrs by SRB assay relative to control; conditions: DU-145, 48 h, read-out: GI; procedure, shortened: as §1
IGROV-1 = experiment: Growth inhibition of human IGROV1 cells at 10 uM after 48 hrs by SRB assay relative to control; conditions: IGROV-1, 48 h, read-out: GI; procedure, shortened: as §1
OVCAR-8 = experiment: Growth inhibition of human OVCAR8 cells at 10 uM after 48 hrs by SRB assay relative to control; conditions: OVCAR-8, 48 h, read-out: GI; procedure, shortened: as §1
MCF7 = experiment: Growth inhibition of human MCF7 cells at 10 uM after 48 hrs by SRB assay relative to control; conditions: MCF7, 48 h, read-out: GI; procedure, shortened: as §1
LOX IMVI = experiment: Growth inhibition of human LOXIMVI cells at 10 uM after 48 hrs by SRB assay relative to control; conditions: read-out: GI; procedure, shortened: as §1
HOP-62 = experiment: Growth inhibition of human HOP62 cells at 10 uM after 48 hrs by SRB assay relative to control; conditions: HOP-62, 48 h, read-out: GI; procedure, shortened: as §1
UACC-257 = experiment: Growth inhibition of human UACC257 cells at 10 uM after 48 hrs by SRB assay relative to control; conditions: UACC-257, 48 h, read-out: GI; procedure, shortened: as §2
KM12 = experiment: Growth inhibition of human KM12 cells at 10 uM after 48 hrs by SRB assay relative to control; conditions: KM12, 48 h, read-out: GI; procedure, shortened: as §1
UO-31 = experiment: Growth inhibition of human UO31 cells at 10 uM after 48 hrs by SRB assay relative to control; conditions: UO-31, 48 h, read-out: GI; procedure, shortened: as §2
OVCAR-5 = experiment: Growth inhibition of human OVCAR5 cells at 10 uM after 48 hrs by SRB assay relative to control; conditions: OVCAR-5, 48 h, read-out: GI; procedure, shortened: as §1
SN12C = experiment: Growth inhibition of human SN12C cells at 10 uM after 48 hrs by SRB assay relative to control; conditions: read-out: GI; procedure, shortened: as §1
HCT-116 = experiment: Growth inhibition of human HCT116 cells at 10 uM after 48 hrs by SRB assay relative to control; conditions: HCT-116, 48 h, read-out: GI; procedure, shortened: as §1
786-0 = experiment: Growth inhibition of human 786-0 cells at 10 uM after 48 hrs by SRB assay relative to control; conditions: 786-0, 48 h, read-out: GI; procedure, shortened: as §1
HCT-15 = experiment: Growth inhibition of human HCT15 cells at 10 uM after 48 hrs by SRB assay relative to control; conditions: HCT-15, 48 h, read-out: GI; procedure, shortened: as §1
SNB-19 = experiment: Growth inhibition of human SNB19 cells at 10 uM after 48 hrs by SRB assay relative to control; conditions: SNB-19, 48 h, read-out: GI; procedure, shortened: as §2
SW-620 = experiment: Growth inhibition of human SW620 cells at 10 uM after 48 hrs by SRB assay relative to control; conditions: SW-620, 48 h, read-out: GI; procedure, shortened: as §2
ACHN = experiment: Growth inhibition of human ACHN cells at 10 uM after 48 hrs by SRB assay relative to control; conditions: read-out: GI; procedure, shortened: as §1
SF-539 = experiment: Growth inhibition of human SF539 cells at 10 uM after 48 hrs by SRB assay relative to control; conditions: SF-539, 48 h, read-out: GI; procedure, shortened: as §1
HL-60(TB) = experiment: Growth inhibition of human HL-60(TB) cells at 10 uM after 48 hrs by SRB assay relative to control; conditions: HL-60, 48 h, read-out: GI
Procedure, shortened: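 Run at NCI under its standard single-dose protocol against a leukemia cell panel. Cells were exposed to 10 µM; growth was read by sulforhodamine B staining of cellular protein and expressed as % growth inhibition versus untreated control. Values above 100% mean the cell population fell below the starting count (cytocidal). Each value is the average of duplicates.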

PC-3 = experiment: Growth inhibition of human PC3 cells at 10 uM after 48 hrs by SRB assay relative to control; conditions: PC-3, 48 h, read-out: GI; procedure, shortened: as §1

Compound | inhibition of growth at 10 µM (CAKI-1) [%] | inhibition of growth at 10 µM (SK-MEL-28) [%] | inhibition of growth at 10 µM (HOP-92) [%] | inhibition of growth at 10 µM (SF-268) [%] | inhibition of growth at 10 µM (SNB-75) [%] | inhibition of growth at 10 µM (MOLT-4) [%] | inhibition of growth at 10 µM (K562) [%] | inhibition of growth at 10 µM (RXF 393) [%] | inhibition of growth at 10 µM (NCI/ADR-RES) [%] | inhibition of growth at 10 µM (Malme-3M) [%] | inhibition of growth at 10 µM (SK-MEL-2) [%] | inhibition of growth at 10 µM (RPMI-8226) [%] | inhibition of growth at 10 µM (MDA-MB-468) [%] | inhibition of growth at 10 µM (Hs-578T) [%] | inhibition of growth at 10 µM (DU-145) [%] | inhibition of growth at 10 µM (IGROV-1) [%] | inhibition of growth at 10 µM (OVCAR-8) [%] | inhibition of growth at 10 µM (MCF7) [%] | inhibition of growth at 10 µM (LOX IMVI) [%] | inhibition of growth at 10 µM (HOP-62) [%] | also measured
COc1cc(NC(=O)c2cccc(-c3cc(=O)c4c(O)c(OC)c(OC)cc4o3)c2)cc(OC)c1OC | 37.5 | 22.6 | 43.9 | 38.1 | 67.8 | 27.2 | 45.5 | 25 | 50.6 | 49 | 30.4 | 73 | 40.1 | 104 | 42.8 | 29.6 | 76.9 | 50.6 | 67 | 88.3 | inhibition of growth at 10 µM (UACC-257): 33.9%; inhibition of growth at 10 µM (KM12): 46.1%; inhibition of growth at 10 µM (UO-31): 65.7%; inhibition of growth at 10 µM (OVCAR-5): 22.6%; inhibition of growth at 10 µM (SN12C): 37%; inhibition of growth at 10 µM (HCT-116): 55.2%; inhibition of growth at 10 µM (786-0): 33.7%; inhibition of growth at 10 µM (HCT-15): 40.1%; inhibition of growth at 10 µM (SNB-19): 50%; inhibition of growth at 10 µM (SW-620): 26.7%; inhibition of growth at 10 µM (ACHN): 83.7%; inhibition of growth at 10 µM (SF-539): 48.3%; inhibition of growth at 10 µM (HL-60(TB)): 22%; inhibition of growth at 10 µM (PC-3): 50.2%
COc1cc2oc(-c3cccc(C(=O)Nc4ccccc4)c3)cc(=O)c2c(O)c1OC | 51.1 | 12.6 | 94.7 | 63 | 78.2 | 0.26 | 2.93 | 43.5 | 20.9 | 35.5 | 35 | 16.5 | 30.6 | 88.9 | 34.4 | 14.6 | 84.6 | 21.9 | 11.9 | 91.1 | inhibition of growth at 10 µM (UACC-257): 15.7%; inhibition of growth at 10 µM (KM12): 42.2%; inhibition of growth at 10 µM (UO-31): 40.3%; inhibition of growth at 10 µM (OVCAR-5): 5.59%; inhibition of growth at 10 µM (SN12C): 25.2%; inhibition of growth at 10 µM (HCT-116): 53.7%; inhibition of growth at 10 µM (786-0): 68.5%; inhibition of growth at 10 µM (HCT-15): 7.23%; inhibition of growth at 10 µM (SNB-19): 42.3%; inhibition of growth at 10 µM (SW-620): 5.67%; inhibition of growth at 10 µM (ACHN): 42%; inhibition of growth at 10 µM (SF-539): 80.6%; inhibition of growth at 10 µM (HL-60(TB)): 7.3%; inhibition of growth at 10 µM (PC-3): 29%

Source: ChEMBL document CHEMBL4325889, “Natural products hybrids: 3,5,4'-Trimethoxystilbene-5,6,7-trimethoxyflavone chimeric analogs as potential cytotoxic agents against diverse human cancer cells” (Eur J Med Chem, 2019)
